Pf Dd2 growth: inhibitors of Plasmodium falciparum Dd2 growth; P. falciparum Dd2 growth, SYBR Green, 72 h; hits give low values; activity change, % at 10 µM; actives 2.3% (n = 94,000); in the data active = activity change below about -80%; inconclusive = no clear call, values can overlap the other calls
GASC1 inh: KDM4C (human) demethylase inhibition; AID 720574; Q9H3R0; GST-KDM4C 2-372, H3K9me3 peptide, LANCE TR-FRET; actives 0.15% (n = 96,000); inhibition, % at 12.5 µM;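 active = mean replicate inhibition above about 25%, with at least 55% of replicates also reaching it, limit read from the data, passing the limit was not always enough; inconclusive = only one of those two conditions met; inactive = neither condition met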
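material = GST-tagged GASC-1 (JMJD2C) catalytic fragment, aa 2-372 | amount = enzyme final amount 10 nM | medium = HEPES buffer, pH 7.5, plus ascorbate | also added = H3K9me3 peptide substrate, Fe(II), 2-oxoglutarate | dosing = single dose | times = 30 min demethylation and 1 h detection at room temperature | detection = LANCE TR-FRET | read-out basis = Fall in 671/618 emission ratio as inhibition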
IDH1 mut inh: blocks human IDH1 R132H reductase activity | O75874 | AID 624101 | actives 0.18% (n = 70,000) | diaphorase/resazurin fluorescence, 60 min | inhibition, % at 10 µM; in the data active = inhibition above about 34%; inconclusive = no clear call, values can overlap the other calls; inactive = below about 11%
Target sequence (O75874 whole entry R132H): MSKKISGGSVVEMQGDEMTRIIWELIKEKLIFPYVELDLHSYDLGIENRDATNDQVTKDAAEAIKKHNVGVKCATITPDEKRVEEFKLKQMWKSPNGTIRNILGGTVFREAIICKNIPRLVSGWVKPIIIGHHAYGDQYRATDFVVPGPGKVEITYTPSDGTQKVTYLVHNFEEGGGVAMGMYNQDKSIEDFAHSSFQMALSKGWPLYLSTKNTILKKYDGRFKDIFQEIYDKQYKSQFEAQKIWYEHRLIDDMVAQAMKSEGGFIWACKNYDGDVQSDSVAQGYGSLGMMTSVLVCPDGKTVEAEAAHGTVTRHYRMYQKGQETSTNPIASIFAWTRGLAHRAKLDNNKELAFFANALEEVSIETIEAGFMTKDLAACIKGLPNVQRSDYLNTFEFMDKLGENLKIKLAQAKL
T cruzi growth-1: T. cruzi proliferation inhibition; T. cruzi beta-gal in NIH3T3, GalScreen luminescence, 90 h; inhibition, % at 8.34 µM; AID 624255; actives 5.9% (n = 77,000);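 active = mean inhibition above about 93%, with at least 55% of replicates each passing it, limit read from the data, passing the limit was not always enough; inconclusive = only one of those two conditions holds; inactive = neither condition holds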
T cruzi growth-2: blocks T. cruzi growth in NIH3T3 host cells | shares compounds with T cruzi growth-1 | T. cruzi beta-gal in NIH3T3, GalScreen luminescence, 90 h | inhibition, % at 8.35 µM | actives 72% (n = 5,600) | AID 651739;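 active = mean replicate inhibition above about 95% and at least 55% of replicates individually reaching it, limit read from the data; inconclusive = only one of the two criteria is met; inactive = neither criterion is met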
T cruzi growth-3: blocks T. cruzi growth in NIH3T3 host cells. shares compounds with T cruzi growth-1. T. cruzi beta-gal in NIH3T3, GalScreen luminescence, 90 h. inhibition, % at 2.09 µM. actives 21% (n = 5,600). AID 651740;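 active = mean inhibition above about 95%, with at least 55% of replicates also reaching it, limit read from the data; inconclusive = meets just one of the two conditions; inactive = meets neither condition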
NIH3T3 tox: cytotoxicity in mouse NIH/3T3 fibroblasts. shares compounds with T cruzi growth-1. actives 14% (n = 5,600). AID 651742. NIH/3T3 viability, CellTiter-Glo ATP luminescence, 90 h. cytotoxicity (signal decrease), % at 8.35 µM;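 active = mean signal decrease across replicates above about 35% based on untreated-well scatter, with enough replicates individually passing, limit read from the data; inconclusive = no rule stated though some were filed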
3T3 cytotox 2: kills mouse NIH/3T3 fibroblasts. shares compounds with T cruzi growth-1. NIH/3T3 viability, CellTiter-Glo ATP luminescence, 90 h. inhibition, % at 24.9 µM. actives 56% (n = 5,600). AID 651744;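 active = mean loss of cell viability signal at or above a set limit, and enough replicates individually reaching it; inconclusive = meets only the mean limit or only the replicate share; inactive = meets neither condition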
Hits are given with their value; i = inactive; ? = inconclusive; nt = no result given; ! = not confirmed by another sample. Rows were chosen to be rich in hits. Some 5.9% of all compounds tested hit in one or more screens of this group.

SMILES	Pf Dd2 growth	GASC1 inh	IDH1 mut inh	T cruzi growth-1	T cruzi growth-2	T cruzi growth-3	NIH3T3 tox	3T3 cytotox 2
CCc1ccc(NC(=O)CSc2nnc(C)n2-c2ccccc2)cc1	nt	nt	i	nt	nt	nt	nt	nt
COC(=O)[C@H]1[C@H](CO)[C@H]2Cn3c(ccc(-c4ccc(F)cc4)c3=O)[C@H]2N1C(=O)C1CC1	i	i	nt	i	nt	nt	nt	nt
C[C@H]1CCCCO[C@@H](CN(C)Cc2ccncc2)[C@@H](C)CN([C@@H](C)CO)C(=O)c2cc(NC(=O)Cc3ccccc3)ccc2O1	i	i	i	99.1	103.6	i	i	i
COc1cccc(C(=O)Nc2ccc3c(c2)OC[C@H](C)N(CCc2ccccc2)C[C@@H](C)[C@@H](OC)CN(C)C3=O)c1	i	i	i	119	109	i	i	i
CC(C)CC#Cc1ccc2c(c1)O[C@H](CN(C)Cc1ccncc1)[C@H](C)CN([C@@H](C)CO)S2(=O)=O	i	i	i	?	95	i	49	97
C[C@H]1CN([C@@H](C)CO)C(=O)c2cc(C#Cc3cccc(F)c3)cnc2O[C@@H]1CN(C)C(=O)C1CCCCC1	-89.2	i	nt	114.4	112.5	i	i	76.0
O=S(=O)(Cc1ccccc1)N1CCCCN2[C@H](CO)[C@H](c3ccc(-c4ccccc4)cc3)[C@H]2C1	i	i	nt	106	98	i	54	104
Cc1ccc(-c2ccc([C@@H]3[C@H](CO)N4CCCCN(C(=O)c5ccc(F)cc5)C[C@@H]34)cc2)cc1	i	i	nt	110.5	97.9	i	?	103.3
C/C=C/c1ccc([C@H]2[C@@H](CO)N3CCCCN(S(=O)(=O)c4ccc(OC)cc4)C[C@H]23)cc1	i	i	nt	i	nt	nt	nt	nt
O=C(C[C@@H]1CC[C@H]2[C@@H](COC[C@H](O)CN2C(=O)Nc2ccc(Cl)cc2)O1)NCCc1ccncc1	i	i	nt	128	i	i	i	i
COc1ccccc1S(=O)(=O)N(C)C[C@@H]1Oc2cc(C#CCC(C)C)ccc2S(=O)(=O)N([C@@H](C)CO)C[C@H]1C	-89	i	i	?	97	108	i	41
O=C(Nc1ccccc1F)N1CCCCN2[C@H](CO)[C@@H](c3ccc(-c4cccnc4)cc3)[C@@H]2C1	i	i	nt	i	nt	nt	nt	nt
CC(=O)C(C)Sc1ncnc2sc(-c3ccccc3)cc12 (stereo not given)	nt	nt	i	nt	nt	nt	nt	nt
COc1ccc(NC(=O)CN(c2ccc(C)c(C)c2)S(C)(=O)=O)c(OC)c1	nt	nt	i	nt	nt	nt	nt	nt
C[C@@H]1CCCCO[C@@H](CN(C)S(=O)(=O)c2ccc(F)cc2)[C@H](C)CN([C@@H](C)CO)C(=O)c2cc(NS(=O)(=O)c3ccc(F)cc3)ccc2O1	i	i	nt	109	106	i	i	i
Cc1ccccc1S(=O)(=O)N(C)C[C@@H]1OCc2cnnn2CCCC(=O)N([C@@H](C)CO)C[C@@H]1C	i	i	nt	?	i	i	i	i
C[C@@H]1CN([C@H](C)CO)S(=O)(=O)c2ccc(C#CCN(C)C)cc2O[C@H]1CN(C)CC1CCCC1	i	i	i	103.8	106.8	i	i	104.4
CCC(=O)N1CCCCN2[C@H](CO)[C@H](c3ccc(-c4cccc(C(=O)N(C)C)c4)cc3)[C@H]2C1	i	i	nt	101.2	i	i	i	i
CCC(=O)N1CCCCN2[C@H](CO)[C@@H](c3ccc(C#Cc4ccccc4)cc3)[C@@H]2C1	i	i	nt	i	nt	nt	nt	nt
C[C@@H]1CN([C@@H](C)CO)C(=O)c2cc(N(C)C)ccc2O[C@@H](C)CCCCO[C@H]1CN(C)Cc1ccccc1	i	i	i	99	100	i	i	i
C[C@@H]1CN([C@@H](C)CO)C(=O)c2ccccc2-c2ccccc2CO[C@H]1CN(C)Cc1ccncc1	i	i	i	i	nt	nt	nt	nt
O=C(c1ccccn1)N1CC[C@H]2[C@H](CO)Nc3ccc(-c4cccc(F)c4)cc3[C@H]21	i	i	nt	i	nt	nt	nt	nt

Screens: PubChem BioAssay, Broad Institute
